Assay results as given in ChEMBL document CHEMBL1149831, “Synthesis of 2-aryl-4-(benzimidazol-2-yl)-1,2-dihydro[1,2,4]triazino-[4,5-a]benzimidazol-1-one derivatives with preferential cytotoxicity against carcinoma cell lines” (Eur J Med Chem, 2008).

Legend:
Type in all cases: functional, cell-based
CCRF-CEM [1] = assay: Cytotoxicity against human CEM-DNR bulk cells after 72 hrs by MTT assay
Method in brief: (§1)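 Cells grown in DMEM/RPMI 1640 with 5 g/L glucose, 2 mM glutamine, penicillin/streptomycin, 10% fetal calf serum and NaHCO3. Seeded in 96-well plates and left 24 h at 37 °C, 5% CO2 before compound addition. Exposure then ran 72 h, each concentration in duplicate. MTT added for 1-4 h and formazan dissolved overnight in 10% aq. SDS (pH 5.5). OD read at 540 nm, with IC50 taken from dose-response curves.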

HCT-116 [2] = assay: Cytotoxicity against human HCT116 cells expressing wild type p53 after 72 hrs by MTT assay; details: HCT-116, 72 h; method in brief: as §1
MCF7 = assay: Cytotoxicity against human MCF7 cells after 72 hrs by MTT assay; details: MCF7, 72 h; method in brief: as §1
HCT-116 [3] = assay: Cytotoxicity against human HCT116 cells expressing mutant p53 after 72 hrs by MTT assay; details: HCT-116, 72 h; method in brief: as §1
K562 [4] = assay: Cytotoxicity against human K562 cells after 72 hrs by MTT assay; details: K562, 72 h; method in brief: as §1
A549 = assay: Cytotoxicity against human A549 cells after 72 hrs by MTT assay; details: A549, 72 h; method in brief: as §1
K562 [5] = assay: Cytotoxicity against human K562-Tax cells after 72 hrs by MTT assay; details: K562, 72 h; method in brief: as §1
CCRF-CEM [6] = assay: Cytotoxicity against human CEM cells after 72 hrs by MTT assay; method in brief: as §1
HT-29 = assay: Cytotoxicity against human HT29 cells after 72 hrs by MTT assay; details: HT-29, 72 h; method in brief: as §1
PC-3 = assay: Cytotoxicity against human PC3 cells after 72 hrs by MTT assay; details: PC-3, 72 h; method in brief: as §1
U-118-MG = assay: Cytotoxicity against human U118Mg cells after 72 hrs by MTT assay; method in brief: as §1

| SMILES | IC50 (CCRF-CEM [1]) | IC50 (HCT-116 [2]) | IC50 (MCF7) | IC50 (HCT-116 [3]) | IC50 (K562 [4]) | IC50 (A549) | IC50 (K562 [5]) | IC50 (CCRF-CEM [6]) | IC50 (HT-29) | IC50 (PC-3) | IC50 (U-118-MG) |
| --- | --- | --- | --- | --- | --- | --- | --- | --- | --- | --- | --- |
| CCOC(=O)n1c(-c2nn(-c3ccc(Cl)cc3)c(=O)n3c2nc2ccccc23)nc2ccccc21 | 111 µM | 7.7 µM | 21.3 µM | 6.4 µM | 14.1 µM | 4 µM | 7.9 µM | 31.8 µM | 29.7 µM | 150 µM | 12.4 µM |
| c1ccc(NN=C(c2nc3ccccc3[nH]2)c2nc3ccccc3[nH]2)cc1 | 27.9 µM | 162 µM | 83.2 µM | 17.6 µM | 114 µM | 3.8 µM | 144 µM | 13 µM | 81.9 µM | 248 µM | 160 µM |
| COc1ccc(NN=C(c2nc3ccccc3[nH]2)c2nc3ccccc3[nH]2)cc1 | 96.7 µM | 35.7 µM | 215 µM | 66.5 µM | 116 µM | 0.5 µM | 235 µM | 10.9 µM | 114 µM | 250 µM | 250 µM |
| O=c1n(-c2ccccc2)nc(-c2nc3ccccc3[nH]2)c2nc3ccccc3n12 | 45.6 µM | 38.1 µM | 74.8 µM | 8.6 µM | 23.5 µM | 11.5 µM | 42.7 µM | 12.2 µM | 8 µM | 13.6 µM | 12 µM |
| CCOC(=O)n1c(-c2nn(-c3ccc(OC)cc3)c(=O)n3c2nc2ccccc23)nc2ccccc21 | 111 µM | 42.8 µM | 51.6 µM | 46.3 µM | 14 µM | 44.4 µM | 7.8 µM | 31.8 µM | 38.7 µM | 145 µM | 54.3 µM |
| Cc1ccc(-n2nc(-c3nc4ccccc4[nH]3)c3nc4ccccc4n3c2=O)cc1 | 61.2 µM | 7.8 µM | 34.1 µM | 7.6 µM | 18.3 µM | 14.7 µM | 20.9 µM | 18.5 µM | 15.2 µM | 40.8 µM | 17.9 µM |
| CCOC(=O)n1c(-c2nn(-c3ccccc3)c(=O)n3c2nc2ccccc23)nc2ccccc21 | 18.4 µM | 11.4 µM | 35.1 µM | 10.8 µM | 69.4 µM | 18 µM | 42.2 µM | 58.6 µM | 15.2 µM | 37.5 µM | 17.7 µM |
| O=c1n(-c2ccc([N+](=O)[O-])cc2)nc(-c2nc3ccccc3[nH]2)c2nc3ccccc3n12 | 190 µM | 250 µM | 250 µM | 250 µM | 210 µM | 2.2 µM | 250 µM | 103 µM | 248 µM | 250 µM | 250 µM |
| Clc1ccc(NN=C(c2nc3ccccc3[nH]2)c2nc3ccccc3[nH]2)cc1 | 112 µM | 201 µM | 140 µM | 16.8 µM | 200 µM | 2.8 µM | 159 µM | 42.5 µM | 114 µM | 250 µM | 250 µM |
| O=[N+]([O-])c1ccc(NN=C(c2nc3ccccc3[nH]2)c2nc3ccccc3[nH]2)cc1 | 140 µM | 11.7 µM | 94.8 µM | 4.7 µM | 190 µM | 0.7 µM | 101 µM | 58.4 µM | 17.7 µM | 218 µM | 250 µM |
| CCOC(=O)n1c(-c2nn(-c3ccc(C)cc3)c(=O)n3c2nc2ccccc23)nc2ccccc21 | 29.6 µM | 46.3 µM | 134 µM | 44.4 µM | 140 µM | 71 µM | 53.7 µM | 25.5 µM | 96.2 µM | 165 µM | 147 µM |
| Cc1ccc(NN=C(c2nc3ccccc3[nH]2)c2nc3ccccc3[nH]2)cc1 | 87.6 µM | 195 µM | 95.8 µM | 10.5 µM | 160 µM | 0.6 µM | 239 µM | 26.5 µM | 95.9 µM | 250 µM | 250 µM |
| O=c1n(-c2ccc(Cl)cc2)nc(-c2nc3ccccc3[nH]2)c2nc3ccccc3n12 | 51.2 µM | 73.9 µM | 140 µM | 2.3 µM | 134 µM | 1.2 µM | 167 µM | 83.6 µM | 88.6 µM | 242 µM | 247 µM |
| CCOC(=O)n1c(-c2nn(-c3ccc([N+](=O)[O-])cc3)c(=O)n3c2nc2ccccc23)nc2ccccc21 | 224 µM | 70.7 µM | 144 µM | 5.4 µM | 166 µM | 4.4 µM | 196 µM | 155 µM | 21.9 µM | 125 µM | 6.2 µM |
| COc1ccc(-n2nc(-c3nc4ccccc4[nH]3)c3nc4ccccc4n3c2=O)cc1 | 35.4 µM | 6.9 µM | 10.7 µM | 3.6 µM | 8.7 µM | 8.7 µM | 7.5 µM | 3.5 µM | 6 µM | 24.6 µM | 10 µM |
